# According to ChEMBL document CHEMBL1124591, “Polyfluoro 1,3-diketones as systemic insecticides” (1989):
# Columns and labels:
# Format in all cases: functional
# Stomoxys calcitrans [1] = test: In vitro insecticidal activity in bovine serum against adult stable fly
# Procedure, shortened: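 Twenty chilled 5-day-old hungry adult Stomoxys calcitrans in covered petri dish exposed to compound in bovine serum on saturated dental wick, incubated 24 or 48 h.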
# Stomoxys calcitrans [2] = test: In vitro insecticidal activity against adult stable fly in serum collected from calves administered with 0.35 mg/kg
# Stomoxys calcitrans [3] = test: In vitro insecticidal activity against adult stable fly in serum collected from calves administered with 0.50 mg/kg; conditions: dose 0.5 mg/kg
# Stomoxys calcitrans [4] = test: In vitro insecticidal activity against adult stable fly in serum collected from calves administered with 1.00 mg/kg
# Stomoxys calcitrans [5] = test: In vivo insecticidal activity against adult stable fly in serum collected from calves administered with 0.50 mg/kg; conditions: dose 0.5 mg/kg
# Stomoxys calcitrans [6] = test: In vivo insecticidal activity against adult stable fly in serum collected from calves administered with 1 mg/kg
# Calliphoridae [7] = test: In vivo insecticidal activity against Larval blowfly from calves administered with 0.50 mg/kg; conditions: dose 0.5 mg/kg
# Procedure, shortened: (§1)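 Calves dosed daily intraruminally through implanted rumen tube with diketone in 5 mL PEG-200 (vehicle and untreated controls). Daily serum fed on saturated dental wick to ~50 first-instar blowflies, 27 °C, 55% RH; mortality after 48 h (24 h where noted); day of onset of ≥50% mortality recorded.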
# Calliphoridae [8] = test: In vitro insecticidal activity in bovine serum against Blowfly larvae
# Procedure, shortened: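 In vitro bait: ~50 first-instar blowflies placed on dental wick saturated with compound in bovine serum, in loosely plugged tube, 27 °C, 55% RH, under fluorescent light, 24 h.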
# Calliphoridae [9] = test: In vivo insecticidal activity against Larval blowfly from calves administered with 0.20 mg/kg; conditions: dose 0.2 mg/kg; procedure, shortened: as §1
# Stomoxys calcitrans [10] = test: Mortality percentage on day 6 in Adult stable flies after their exposure to sera for 48 hours, from the cattle, administered with the compound at 5 mg/kg
# Procedure, shortened: (§2)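 Calves given single intraruminal 5 mg/kg in 5 mL PEG-200, with vehicle and untreated controls; serum collected daily and fed on saturated dental wick to adult stable flies (20/dish) or ~50 first-instar blowflies; % mortality read after 48 h exposure.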
# Stomoxys calcitrans [11] = test: Mortality percentage on day 7 in Adult stable flies after their exposure to sera for 24 hours, from the cattle, administered with the compound at 5 mg/kg
# Procedure, shortened: (§3)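 Calves given single intraruminal 5 mg/kg in 5 mL PEG-200 (two treated, one vehicle, one untreated). Blood taken pre-dose, 2, 5, 24 h, then daily; serum on saturated dental wick fed to adult stable flies (20/dish) or ~50 first-instar blowflies (27 °C, 55% RH); % mortality after 24 h exposure.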
# Stomoxys calcitrans [12] = test: In vitro insecticidal activity against adult stable fly in serum collected from calves administered with 0.75 mg/kg
# Stomoxys calcitrans [13] = test: In vitro insecticidal activity against adult stable fly in serum collected from calves administered with 1.50 mg/kg; conditions: dose 1.5 mg/kg
# Stomoxys calcitrans [14] = test: In vitro insecticidal activity against adult stable fly in serum collected from calves administered with 1 mg/kg
# Stomoxys calcitrans [15] = test: In vivo insecticidal activity against adult stable fly in serum collected from calves administered with 0.75 mg/kg
# Stomoxys calcitrans [16] = test: In vivo insecticidal activity against adult stable fly in serum collected from calves administered with 1.0 mg/kg
# Stomoxys calcitrans [17] = test: In vivo insecticidal activity against adult stable fly in serum collected from calves administered with 1.50 mg/kg; conditions: dose 1.5 mg/kg
# Stomoxys calcitrans [18] = test: Mortality percentage after on day 2 in Adult stable flies after their exposure to sera for 24 hours, from the cattle, administered with the compound at 5 mg/kg; procedure, shortened: as §3
# Stomoxys calcitrans [19] = test: Mortality percentage on 0 day in Adult stable flies after their exposure to sera for 24 hours, from the cattle, administered with the compound at 5 mg/kg; procedure, shortened: as §3
# Stomoxys calcitrans [20] = test: Mortality percentage on 1 day in Adult stable flies after their exposure to sera for 24 hours, from the cattle, administered with the compound at 5 mg/kg; procedure, shortened: as §3
# Stomoxys calcitrans [21] = test: Mortality percentage on day 3 in Adult stable flies after their exposure to sera for 24 hours, from the cattle, administered with the compound at 5 mg/kg; procedure, shortened: as §3
# Stomoxys calcitrans [22] = test: Mortality percentage on day 3 in Adult stable flies after their exposure to sera for 48 hours, from the cattle, administered with the compound at 5 mg/kg; procedure, shortened: as §2
# Stomoxys calcitrans [23] = test: Mortality percentage on day 5 in Adult stable flies after their exposure to sera for 24 hours, from the cattle, administered with the compound at 5 mg/kg; procedure, shortened: as §3
# Stomoxys calcitrans [24] = test: Mortality percentage on day 6 in Adult stable flies after their exposure to sera for 24 hours, from the cattle, administered with the compound at 5 mg/kg; procedure, shortened: as §3
# Calliphoridae [25] = test: Mortality percentage on day 7 in Blowfly larvae after their exposure to sera for 24 hours, from the cattle administered with the compound at 5 mg/kg; procedure, shortened: as §3
# Calliphoridae [26] = test: In vivo insecticidal activity against Larval blowfly from calves administered with 0.75 mg/kg; procedure, shortened: as §1
# Calliphoridae [27] = test: In vivo insecticidal activity against Larval blowfly from calves administered with 1.0 mg/kg; procedure, shortened: as §1
# Calliphoridae [28] = test: In vivo insecticidal activity against Larval blowfly from calves administered with 1.50 mg/kg; conditions: dose 1.5 mg/kg; procedure, shortened: as §1
# Calliphoridae [29] = test: Mortality percentage on day 0 in Blowfly larvae after their exposure to sera for 24 hours, from the cattle administered with the compound at 5 mg/kg; procedure, shortened: as §3
# Calliphoridae [30] = test: Mortality percentage on day 2 in Blowfly larvae after their exposure to sera for 24 hours, from the cattle administered with the compound at 5 mg/kg; procedure, shortened: as §3
# Calliphoridae [31] = test: Mortality percentage on day 3 in Blowfly larvae after their exposure to sera for 24 hours, from the cattle administered with the compound at 5 mg/kg; procedure, shortened: as §3
# Calliphoridae [32] = test: Mortality percentage on day 3 in Blowfly larvae after their exposure to sera for 48 hours, from the cattle administered with the compound at 5 mg/kg; procedure, shortened: as §2
# Calliphoridae [33] = test: Mortality percentage on day 4 in Blowfly larvae after their exposure to sera for 24 hours, from the cattle administered with the compound at 5 mg/kg; procedure, shortened: as §3
# Calliphoridae [34] = test: Mortality percentage on day 4 in Blowfly larvae after their exposure to sera for 48 hours, from the cattle administered with the compound at 5 mg/kg; procedure, shortened: as §2
# Calliphoridae [35] = test: Mortality percentage on day 5 in Blowfly larvae after their exposure to sera for 24 hours, from the cattle administered with the compound at 5 mg/kg; procedure, shortened: as §3
# Calliphoridae [36] = test: Mortality percentage on day 5 in Blowfly larvae after their exposure to sera for 48 hours, from the cattle administered with the compound at 5 mg/kg; procedure, shortened: as §2
# Calliphoridae [37] = test: Mortality percentage on day 6 in Blowfly larvae after their exposure to sera for 24 hours, from the cattle administered with the compound at 5 mg/kg; procedure, shortened: as §3
# Calliphoridae [38] = test: Mortality percentage on day 6 in Blowfly larvae after their exposure to sera for 48 hours, from the cattle administered with the compound at 5 mg/kg; procedure, shortened: as §2
# Stomoxys calcitrans [39] = test: Mortality percentage on day 5 in Adult stable flies after their exposure to sera for 48 hours, from the cattle, administered with the compound at 5 mg/kg; procedure, shortened: as §2
# Calliphoridae [40] = test: Mortality percentage on day 1 in Blowfly larvae after their exposure to sera for 24 hours, from the cattle administered with the compound at 5 mg/kg; procedure, shortened: as §3
smiles,measurement,setting,value
O=C(/C=C(\[O-])c1cc(Cl)cc(Cl)c1)C(F)(F)C(F)(F)C(F)(F)F.[Na+],Lowest effective concentration,Stomoxys calcitrans [1],25 p.p.m.
same,Activity,Stomoxys calcitrans [2],9 day of onset
same,Activity,Stomoxys calcitrans [3],4 day of onset
same,Activity,Stomoxys calcitrans [4],3 day of onset
same,Activity,Stomoxys calcitrans [5],4 day of onset
same,Activity,Stomoxys calcitrans [6],3 day of onset
same,Activity,Calliphoridae [7],8 day of onset
same,Lowest effective concentration,Calliphoridae [8],15 p.p.m.
same,Activity,Calliphoridae [9],5 day of onset
O=C(/C=C(\[O-])c1ccc(Cl)cc1)C(F)(F)C(F)(F)C(F)(F)F.[Na+],Lowest effective concentration,Stomoxys calcitrans [1],25 p.p.m.
same,Lowest effective concentration,Calliphoridae [8],50 p.p.m.
CNC(=O)Oc1cccc2c1OC(C)(C)C2 [CARBOFURAN],Lowest effective concentration,Stomoxys calcitrans [1],1 p.p.m.
same,Lowest effective concentration,Calliphoridae [8],5 p.p.m.
O=C(/C=C(\[O-])c1cc(Cl)cc(Cl)c1)C(F)(F)F.[Na+],Lowest effective concentration,Stomoxys calcitrans [1],25 p.p.m.
same,Lowest effective concentration,Calliphoridae [8],20 p.p.m.
O=C(/C=C(\[O-])c1cc(Cl)cc(Cl)c1)C(F)(F)C(F)(F)F.[Na+],mortality at 5 mg/kg,Stomoxys calcitrans [10],30%
same,mortality at 5 mg/kg,Stomoxys calcitrans [11],10%
same,Lowest effective concentration,Stomoxys calcitrans [1],20 p.p.m.
same,Activity,Stomoxys calcitrans [3],6 day of onset
same,Activity,Stomoxys calcitrans [12],4 day of onset
same,Activity,Stomoxys calcitrans [13],2 day of onset
same,Activity,Stomoxys calcitrans [14],3 day of onset
same,Activity,Stomoxys calcitrans [5],6 day of onset
same,Activity,Stomoxys calcitrans [15],4 day of onset
same,Activity,Stomoxys calcitrans [16],3 day of onset
same,Activity,Stomoxys calcitrans [17],2 day of onset
same,mortality at 5 mg/kg,Stomoxys calcitrans [18],55%
same,mortality at 5 mg/kg,Stomoxys calcitrans [19],0%
same,mortality at 5 mg/kg,Stomoxys calcitrans [20],20%
same,mortality at 5 mg/kg,Stomoxys calcitrans [21],45%
same,mortality at 5 mg/kg,Stomoxys calcitrans [22],100%
same,mortality at 5 mg/kg,Stomoxys calcitrans [23],0%
same,mortality at 5 mg/kg,Stomoxys calcitrans [24],0%
same,mortality at 5 mg/kg,Calliphoridae [25],0%
same,Activity,Calliphoridae [7],6 day of onset
same,Activity,Calliphoridae [26],4 day of onset
same,Activity,Calliphoridae [27],5 day of onset
same,Activity,Calliphoridae [28],2 day of onset
same,mortality at 5 mg/kg,Calliphoridae [29],0%
same,mortality at 5 mg/kg,Calliphoridae [30],0%
same,mortality at 5 mg/kg,Calliphoridae [31],0%
same,mortality at 5 mg/kg,Calliphoridae [32],100%
same,mortality at 5 mg/kg,Calliphoridae [33],0%
same,mortality at 5 mg/kg,Calliphoridae [34],50%
same,mortality at 5 mg/kg,Calliphoridae [35],0%
same,mortality at 5 mg/kg,Calliphoridae [36],0%
same,mortality at 5 mg/kg,Calliphoridae [37],0%
same,mortality at 5 mg/kg,Calliphoridae [38],0%
same,Lowest effective concentration,Calliphoridae [8],40 p.p.m.
same,mortality at 5 mg/kg,Stomoxys calcitrans [39],80%
same,mortality at 5 mg/kg,Calliphoridae [40],0%
O=C(/C=C(\[O-])c1ccc(F)c(F)c1)C(F)(F)C(F)(F)C(F)(F)F.[Na+],Lowest effective concentration,Stomoxys calcitrans [1],25 p.p.m.
same,Lowest effective concentration,Calliphoridae [8],30 p.p.m.
O=C(/C=C(\[O-])c1cc(Br)cc(Br)c1)C(F)(F)C(F)(F)C(F)(F)F.[Na+],Lowest effective concentration,Stomoxys calcitrans [1],25 p.p.m.
same,Lowest effective concentration,Calliphoridae [8],25 p.p.m.
CC[C@H](C)[C@H]1O[C@]2(C=C[C@@H]1C)C[C@@H]1C[C@@H](C/C=C(\C)[C@@H](O[C@H]3C[C@H](OC)[C@@H](O[C@H]4C[C@H](OC)[C@@H](O)[C@H](C)O4)[C@H](C)O3)[C@@H](C)/C=C/C=C3\CO[C@@H]4[C@H](O)C(C)=C[C@@H](C(=O)O1)[C@]34O)O2 [ABAMECTIN COMPONENT B1A],Lowest effective concentration,Stomoxys calcitrans [1],10 p.p.m.
same,Lowest effective concentration,Calliphoridae [8],0.5 p.p.m.
O=C(/C=C(\[O-])c1cccc(C(F)(F)F)c1)C(F)(F)C(F)(F)C(F)(F)F.[Na+],Lowest effective concentration,Stomoxys calcitrans [1],35 p.p.m.
same,Lowest effective concentration,Calliphoridae [8],40 p.p.m.
Cc1c(COC(=O)C2C(/C=C(\Cl)C(F)(F)F)C2(C)C)cccc1-c1ccccc1 (stereo not drawn),Lowest effective concentration,Stomoxys calcitrans [1],25 p.p.m.
same,Lowest effective concentration,Calliphoridae [8],5 p.p.m.
O=C(/C=C(\[O-])c1cc(Cl)cc(Cl)c1)C(F)(F)C(F)F.[Na+],Lowest effective concentration,Stomoxys calcitrans [1],20 p.p.m.
same,Activity,Stomoxys calcitrans [4],5 day of onset
same,Lowest effective concentration,Calliphoridae [8],25 p.p.m.
O=C(/C=C(\[O-])c1ccc(Cl)c(Cl)c1)C(F)(F)C(F)(F)C(F)(F)F.[Na+],Lowest effective concentration,Stomoxys calcitrans [1],25 p.p.m.
same,Lowest effective concentration,Calliphoridae [8],30 p.p.m.
O=C(/C=C(\[O-])c1ccc(C(F)(F)F)cc1)C(F)(F)C(F)(F)C(F)(F)F.[Na+],Lowest effective concentration,Stomoxys calcitrans [1],30 p.p.m.
same,Lowest effective concentration,Calliphoridae [8],35 p.p.m.
